Results from different studies.
Protocols differ between the studies behind these lines.
Target: Cannabinoid receptor 2 (CNR2, Homo sapiens, UniProt P34972)

Compound	assay	setting	measurement	value
O=C(Nc1cccnn1)N1CCN([C@@H]2CCOc3cc(C(F)(F)F)ccc32)CC1	ligand displacement	20 µM	inhibition	23%
COc1ccc(S(=O)(=O)N2CCCCC2)cc1C	ligand displacement, radioligand	10 µM	inhibition	< 30%
Clc1ccc2c(C3CCN(CCc4c[nH]c5ccccc45)CC3)c[nH]c2c1	ligand displacement, radioligand	10 µM	inhibition	11%
COc1cccc2c(C(=O)c3cccc4ccccc34)cn(CCN3CCOCC3)c12	ligand displacement, radioligand	1 µM, cell membranes	inhibition	100%
CCOC(=O)C(CC)(CCCSCCOCCOCCOCCOCCNC(=O)OC(C)(C)C)NC(=O)c1ccc(C2CC2)c(Cc2ccc(F)cc2)n1 (centres unmarked)	cAMP, agonist		Emax	91%
CN(CCN1CCC(OC(=O)Nc2ccccc2-c2ccccc2)CC1)C(=O)c1ccc(CN2CCC(C(N)=O)CC2)cc1	ligand displacement, radioligand	1 µM	inhibition	-2%
CCOC(=O)C(CC)(CCCSCCOCCOCCNc1ccc([N+](=O)[O-])c2nonc12)NC(=O)c1ccc(C2CC2)c(Cc2ccc(F)cc2)n1 (racemic)	cAMP, agonist		Emax	100%
COCc1c(-c2cc3cc(C)cc(OC)c3s2)c2c(N)ncnn2c1CN1CCNC(=O)C1	ligand displacement, radioligand	10 µM	inhibition	2%
